{"source": "ChEMBL document CHEMBL1154186", "about": "“Synthesis, kinase inhibitory potencies, and in vitro antiproliferative evaluation of new Pim kinase inhibitors” (J Med Chem, 2009)", "key": {"[1]": {"tested_on": "PA-1", "experiment": "Antiproliferative activity against human PA1 cells after 48 hrs by resazurin dye reduction assay", "assay_type": "functional, cell-based", "details": "PA-1, 48 h", "method_in_brief": "(§1)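 Cells (human fibroblast primary culture, or PC3, DU145 or PA1 cancer lines) were kept as monolayers in Glutamax MEM with Earle's salts, 10% FCS, pyruvate, nonessential amino acids and gentamicin, at 37 °C in 5% CO2. 5×10^3 cells/well adhered for 16 h, then had 48 h continuous drug exposure (20 mM DMSO stock). Resazurin 25 µg/mL for 1 h; fluorescence ex 530/em 590 nm. IC50 from blank-corrected concentration–survival curves versus control wells.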"}, "[2]": {"experiment": "Antiproliferative activity against human fibroblasts after 48 hrs by resazurin dye reduction assay", "assay_type": "cell-based", "details": "Fibroblast", "method_in_brief": "as §1"}, "[3]": {"target": "Mitogen-activated protein kinase 3 (Homo sapiens) (UniProt P27361)", "sequence (P27361 whole entry)": "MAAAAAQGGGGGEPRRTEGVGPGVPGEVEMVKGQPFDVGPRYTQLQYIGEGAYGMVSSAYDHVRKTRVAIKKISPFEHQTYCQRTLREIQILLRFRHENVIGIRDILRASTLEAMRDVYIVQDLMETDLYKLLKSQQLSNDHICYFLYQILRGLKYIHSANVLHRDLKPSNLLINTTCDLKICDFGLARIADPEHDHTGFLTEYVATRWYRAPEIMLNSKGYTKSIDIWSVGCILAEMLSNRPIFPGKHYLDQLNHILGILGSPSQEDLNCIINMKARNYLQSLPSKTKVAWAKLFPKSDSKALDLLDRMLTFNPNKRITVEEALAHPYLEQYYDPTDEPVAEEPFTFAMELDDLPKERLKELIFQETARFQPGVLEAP", "experiment": "Inhibition of ERK1 assessed as residual enzyme activity at 10 uM relative to untreated control", "method_in_brief": "(§2)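 Radiometric filter-binding assay at 21 °C for 30 min. Mix: 50 mM Tris/HCl pH 7.5, 0.1 mM EGTA, 0.1% 2-mercaptoethanol, 10 mM Mg acetate and [γ-33P]ATP (800 cpm/pmol) at 5 µM. Stopped with orthophosphoric acid and spotted on P81. Compound at 10 µM; activity given as % remaining versus no-inhibitor control, duplicates. Kinases human full-length unless noted.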"}, "[4]": {"target": "T1, Aurora kinase C (Homo sapiens) (UniProt Q9UQB9)", "T1 sequence (whole entry)": "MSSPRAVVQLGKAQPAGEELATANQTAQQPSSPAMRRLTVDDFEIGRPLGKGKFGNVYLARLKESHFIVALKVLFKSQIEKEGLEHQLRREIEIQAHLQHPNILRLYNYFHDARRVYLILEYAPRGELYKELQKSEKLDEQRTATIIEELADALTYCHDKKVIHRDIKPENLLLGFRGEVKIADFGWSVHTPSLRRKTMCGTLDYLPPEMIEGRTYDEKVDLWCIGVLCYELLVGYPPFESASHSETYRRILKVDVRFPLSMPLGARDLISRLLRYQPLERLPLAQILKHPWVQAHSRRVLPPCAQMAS", "experiment": "Inhibition of AURORA C assessed as residual enzyme activity at 10 uM relative to untreated control", "method_in_brief": "as §2"}, "[5]": {"tested_on": "PC-3", "experiment": "Antiproliferative activity against human PC3 cells after 48 hrs by resazurin dye reduction assay", "assay_type": "functional, cell-based", "details": "PC-3, 48 h", "method_in_brief": "as §1"}, "[6]": {"target": "Proto-oncogene tyrosine-protein kinase Src (Homo sapiens) (UniProt P12931)", "sequence (P12931 2-536 limits assumed)": "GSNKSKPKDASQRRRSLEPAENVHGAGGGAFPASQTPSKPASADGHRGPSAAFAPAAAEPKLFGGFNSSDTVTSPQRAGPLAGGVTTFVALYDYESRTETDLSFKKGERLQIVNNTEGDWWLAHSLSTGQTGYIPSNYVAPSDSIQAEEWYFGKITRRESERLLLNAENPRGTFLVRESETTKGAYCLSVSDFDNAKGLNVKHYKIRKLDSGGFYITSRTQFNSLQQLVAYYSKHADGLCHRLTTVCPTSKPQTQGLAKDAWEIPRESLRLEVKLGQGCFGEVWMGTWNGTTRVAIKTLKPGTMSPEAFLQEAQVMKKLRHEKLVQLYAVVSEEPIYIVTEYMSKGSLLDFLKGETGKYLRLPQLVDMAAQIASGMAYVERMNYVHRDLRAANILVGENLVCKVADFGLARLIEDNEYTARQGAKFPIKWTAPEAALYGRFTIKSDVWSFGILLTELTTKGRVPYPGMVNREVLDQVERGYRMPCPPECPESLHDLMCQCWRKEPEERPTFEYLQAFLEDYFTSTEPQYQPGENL", "experiment": "Inhibition of Src assessed as residual enzyme activity at 10 uM relative to untreated control"}, "[7]": {"target": "Mitogen-activated protein kinase 10 (Homo sapiens) (UniProt P53779)", "sequence (P53779 whole entry)": "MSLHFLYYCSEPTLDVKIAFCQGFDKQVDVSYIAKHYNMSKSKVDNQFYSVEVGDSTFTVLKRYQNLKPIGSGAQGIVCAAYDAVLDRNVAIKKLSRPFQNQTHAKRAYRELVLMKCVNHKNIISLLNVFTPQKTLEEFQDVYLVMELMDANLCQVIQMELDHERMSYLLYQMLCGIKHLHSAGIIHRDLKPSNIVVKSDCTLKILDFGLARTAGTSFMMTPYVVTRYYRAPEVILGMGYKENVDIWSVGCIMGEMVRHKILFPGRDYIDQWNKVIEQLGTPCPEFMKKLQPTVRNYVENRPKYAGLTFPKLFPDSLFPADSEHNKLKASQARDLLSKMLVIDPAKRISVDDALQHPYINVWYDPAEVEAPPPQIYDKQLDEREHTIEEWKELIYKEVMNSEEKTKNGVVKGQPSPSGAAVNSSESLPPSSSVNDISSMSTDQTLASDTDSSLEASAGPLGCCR", "experiment": "Inhibition of JNK3 assessed as residual enzyme activity at 10 uM relative to untreated control", "method_in_brief": "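Assayed with [γ-33P]ATP at 50 µM and 10 mM Mg acetate in 50 mM Tris/HCl pH 7.5, 0.1 mM EGTA, 0.1% 2-mercaptoethanol, 30 min, 21 °C. Phosphoric acid stop, P81 filter capture. ERK2 and Lck are mouse; AMPK is rat. 10 µM compound; % activity remaining relative to control without inhibitor, duplicates.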"}, "[8]": {"tested_on": "DU-145", "experiment": "Antiproliferative activity against human DU145 cells after 48 hrs by resazurin dye reduction assay", "assay_type": "functional, cell-based", "details": "DU-145, 48 h", "method_in_brief": "as §1"}, "[9]": {"target": "Serine/threonine-protein kinase pim-2 (Homo sapiens) (UniProt Q9P1W9)", "sequence (Q9P1W9 whole entry, looked up)": "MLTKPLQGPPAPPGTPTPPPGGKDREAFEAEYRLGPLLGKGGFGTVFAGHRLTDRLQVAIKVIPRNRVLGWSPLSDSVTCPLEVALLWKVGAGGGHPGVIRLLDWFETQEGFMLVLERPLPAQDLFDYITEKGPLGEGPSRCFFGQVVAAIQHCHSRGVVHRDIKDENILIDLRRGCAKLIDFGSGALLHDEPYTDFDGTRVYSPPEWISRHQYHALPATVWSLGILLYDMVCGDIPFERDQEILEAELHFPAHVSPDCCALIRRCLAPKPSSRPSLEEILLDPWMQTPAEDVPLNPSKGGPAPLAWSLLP", "experiment": "Inhibition of Pim-2 assessed as residual enzyme activity at 10 uM relative to untreated control"}, "[10]": {"target": "Serine/threonine-protein kinase pim-3 (Homo sapiens) (UniProt Q86V86)", "experiment": "Inhibition of Pim-3 assessed as residual enzyme activity at 10 uM relative to untreated control"}}}
{"smiles": "O=Cc1c[nH]c2c1ccc1c3ccccc3[nH]c12", "values": [{"measurement": "IC50", "setting": "[1]", "value": 4.5, "unit": "µM"}, {"measurement": "IC50", "setting": "[2]", "value": 21, "unit": "µM"}, {"measurement": "Activity", "setting": "[3]", "value": 87, "unit": "%"}, {"measurement": "Activity", "setting": "[4]", "value": 79, "unit": "%"}, {"measurement": "IC50", "setting": "[5]", "value": 9.5, "unit": "µM"}, {"measurement": "Activity", "setting": "[6]", "value": 85, "unit": "%"}, {"measurement": "Activity", "setting": "[7]", "value": 113, "unit": "%"}, {"measurement": "IC50", "setting": "[8]", "value": 26, "unit": "µM"}]}
{"smiles": "O=Cc1c[nH]c2ccc3c4ccccc4[nH]c3c12", "values": [{"measurement": "Activity", "setting": "[9]", "value": 102, "unit": "%"}, {"measurement": "Activity", "setting": "[3]", "value": 95, "unit": "%"}, {"measurement": "Activity", "setting": "[4]", "value": 104, "unit": "%"}, {"measurement": "Activity", "setting": "[10]", "value": 102, "unit": "%"}, {"measurement": "Activity", "setting": "[6]", "value": 99, "unit": "%"}, {"measurement": "Activity", "setting": "[7]", "value": 96, "unit": "%"}]}
{"smiles": "c1ccc2c(c1)[nH]c1c2ccc2cc[nH]c21", "values": [{"measurement": "Activity", "setting": "[9]", "value": 62, "unit": "%"}, {"measurement": "Activity", "setting": "[3]", "value": 108, "unit": "%"}, {"measurement": "Activity", "setting": "[4]", "value": 85, "unit": "%"}, {"measurement": "Activity", "setting": "[10]", "value": 38, "unit": "%"}, {"measurement": "Activity", "setting": "[6]", "value": 98, "unit": "%"}, {"measurement": "Activity", "setting": "[7]", "value": 108, "unit": "%"}]}
{"smiles": "c1ccc2c(c1)[nH]c1c3cc[nH]c3ccc21", "values": [{"measurement": "Activity", "setting": "[9]", "value": 77, "unit": "%"}, {"measurement": "Activity", "setting": "[3]", "value": 97, "unit": "%"}, {"measurement": "Activity", "setting": "[4]", "value": 99, "unit": "%"}, {"measurement": "Activity", "setting": "[10]", "value": 29, "unit": "%"}, {"measurement": "Activity", "setting": "[6]", "value": 102, "unit": "%"}, {"measurement": "Activity", "setting": "[7]", "value": 111, "unit": "%"}]}
